Measured values reported in ChEMBL document CHEMBL5096209, “Structure-Activity Studies of 3,9-Diazaspiro[5.5]undecane-Based γ-Aminobutyric Acid Type A Receptor Antagonists with Immunomodulatory Effect” (J Med Chem, 2021).
Calls of active or inactive are those of the source. The rule behind the calls is not given here.

target: GABA-A receptor; anion channel; assay: Displacement of [3H]-muscimol from rat cortical synaptic membrane GABAA receptor assessed as inhibition constant by microscint-scintillation method; assay type: cell membranes, Cortex
In short: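 Rat cortical synaptic membranes, washed repeatedly in 50 mM Tris-HCl pH 7.4, 70–80 μg protein. Incubated at 0 °C with 5 nM [3H]-muscimol (final) and a range of test concentrations, then filtered and counted by scintillation. Nonspecific binding defined with 1.0 mM GABA. IC50 converted to Ki by Cheng–Prusoff, triplicate, three independent experiments.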

Row | Structure (SMILES) | Ki | pKi
1 | O=C(c1ccc(C(F)(F)F)cc1)N1CCC2(CCNCC2)CC1 | 2200 nM | 
2 | O=C(c1cccc(OCc2ccccc2)c1)N1CCC2(CCNCC2)CC1 | 1000 nM | 
3 | O=C(c1ccccc1)N1CCC2(CCNCC2)CC1 | 1400 nM | 
4 | O=C(c1ccc(OCc2ccccc2)cc1)N1CCC2(CCNCC2)CC1 | 1000 nM | 
5 | Cc1ccccc1C(=O)N1CCC2(CCNCC2)CC1 | 4200 nM | 
6 | O=C(c1ccccc1Br)N1CCC2(CCNCC2)CC1 | 2700 nM | 
7 | O=C(c1ccc(O)cc1)N1CCC2(CCNCC2)CC1 | 860 nM | 6.08
8 | O=C(c1ccc([N+](=O)[O-])cc1)N1CCC2(CCNCC2)CC1 | 9400 nM | 
9 | O=C(c1cccc(OCc2cccs2)c1)N1CCC2(CCNCC2)CC1 | 1000 nM | 
10 | COC(=O)N1CCC2(CCNCC2)CC1 | 37000 nM | 
11 | Brc1ccc(CN2CCC3(CCNCC3)CC2)cc1 | 27000 nM | 
12 | O=C(c1cccc(Br)c1)N1CCC2(CCNCC2)CC1 | 300 nM | 
13 | O=C(c1cccc([N+](=O)[O-])c1)N1CCC2(CCNCC2)CC1 | 1500 nM | 
14 | Cc1cccc(CN2CCC3(CCNCC3)CC2)c1 | > 200000 nM | 
15 | CC(=O)N1CCC2(CCNCC2)CC1 | > 100000 nM | 
16 | Nc1cccc(C(=O)N2CCC3(CCNCC3)CC2)c1 | 1200 nM | 
17 | O=C(c1cccc(O)c1)N1CCC2(CCNCC2)CC1 | 340 nM | 6.49
18 | O=C(c1ccc(Br)cc1)N1CCC2(CCNCC2)CC1 | 230 nM | 
19 | Nc1ccc(C(=O)N2CCC3(CCNCC3)CC2)cc1 | 710 nM | 6.16

system: not listed separately; assay: Antiproliferative activity against human CD8-positive T cells at 33 uM measured after 96 hrs by flow cytometry analysis relative to control; assay type: functional, CD8-positive T cell
In short: (§1)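 Human PBMC were isolated from leukocyte cones by density gradient centrifugation and frozen. After overnight high-density culture at 1×10^7 cells/ml, cells were labelled with 5 μM CFSE for 10 min at room temperature and stimulated with soluble anti-CD3 (OKT3) at 100 pg/mL. Culture ran 96 h. Proliferating CD4+ and CD8+ cells were scored by CFSE flow cytometry against a PBS control. n≥6 independent experiments; one-way ANOVA with Tukey.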

Row | Structure (SMILES) | Activity
20 | Cc1nnc2n1-c1ccc(Cl)cc1C(c1ccccc1)=NC2 [ALPRAZOLAM] | 34.8%

system: not listed separately; assay: Antiproliferative activity against human CD4+ve T cells at 33 uM measured after 96 hrs by flow cytometry analysis relative to control; assay type: functional, CD4+ve Th; in short: as §1

Row | Structure (SMILES) | Activity
21 | Cc1nnc2n1-c1ccc(Cl)cc1C(c1ccccc1)=NC2 [ALPRAZOLAM] | 35.7%

system: not listed separately; assay: Induction of cell proliferation of human CD8-positive T cells at 100 uM measured after 96 hrs by flow cytometry analysis relative to control; assay type: functional
In short: (§2)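 Rescue format on human PBMC. Cells were CFSE-labelled (5 μM), stimulated with anti-CD3 OKT3 at 100 pg/mL, and treated with alprazolam 33 μM plus test agent at 100 μM. Culture ran 96 h. Proliferating CD4+ and CD8+ T cell percentages were measured by flow cytometry. Vehicle controls (methanol, DMSO) were included. n≥6 independent experiments; one-way ANOVA with Tukey.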

Row | Structure (SMILES) | Activity
22 | C[N+]1(C)CCc2cc3c(cc2[C@H]1[C@@H]1OC(=O)c2c1ccc1c2OCO1)OCO3.[I-] | 20%

system: CD4+ve Th; assay: Induction of cell proliferation of human CD4+ve Th cells at 100 uM measured after 96 hrs by flow cytometry analysis relative to control; assay type: functional; in short: as §2

Row | Structure (SMILES) | Activity
23 | C[N+]1(C)CCc2cc3c(cc2[C@H]1[C@@H]1OC(=O)c2c1ccc1c2OCO1)OCO3.[I-] | 20%

system: CD8-positive T cell; assay: Antiproliferative activity against mouse CD8-positive T cells at 100 uM measured after 48 hrs by flow cytometry analysis; assay type: functional, cell-based
In short: (§3)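 Splenocytes came from female wild-type BALB/c mice and were red-cell lysed. They were labelled with 5 μM CFSE for 10 min at room temperature and activated with soluble anti-mouse CD3 (145.2C11) at 33 ng/mL. Culture ran 48 h in RPMI with 10% FCS and 2 μM 2-mercaptoethanol. Percent proliferating CD4+ and CD8+ cells was read by flow cytometry. n≥6 independent experiments; one-way ANOVA with Tukey.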

Row | Structure (SMILES) | Activity
24 | Cc1nnc2n1-c1ccc(Cl)cc1C(c1ccccc1)=NC2 [ALPRAZOLAM] | Active

system: CD4+ve Th; assay: Antiproliferative activity against mouse CD4+ve Th cells at 100 uM measured after 48 hrs by flow cytometry analysis; assay type: functional, cell-based; in short: as §3

Row | Structure (SMILES) | Activity
25 | Cc1nnc2n1-c1ccc(Cl)cc1C(c1ccccc1)=NC2 [ALPRAZOLAM] | Active
